Source: PubChem BioAssay (several laboratories)
MsrA act: bovine methionine sulfoxide reductase A activation; purified bovine MsrA, absorbance read-out; 360,000 compounds, 0.3% hits; activation, % at 10.6 µM; in the data active means activation above about 7.5%
aDG glyco act: increases alpha dystroglycan glycosylation; AID 624168; Pro5-aDG cells, alpha-DG glycosylation AlphaScreen (IIH6); 0% Pro5, 100% B10-LARGE cell signal; 360,000 compounds, 0.22% hits; activation, % at 10 µM;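 active means activation of at least 8% versus controls, or a plate z-score of at least 8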;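 further: Pro5 are CHO cells carrying HIG-tagged alpha-DG that lacks glycosylation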
Vif inh: blocks HIV Vif function. HEK293T cells, Vif self-association by quenched fluorescence, imaging, 24 h. 340,000 compounds, 0.35% hits. inhibition, % at 7.49 µM; in the data active means inhibition above about 50%, passing the limit was not always enough
Glyco luc inh: blocks N-linked glycosylation in D54 reporter cells | D54 ERlucT glycosylation luciferase reporter, 24 h; percent of 100 nM tunicamycin response | reporter increase, % at 12.5 µM | 360,000 compounds, 0.23% hits | AID 588692;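 active means mean luciferase reporter signal, scaled so untreated is 0 and the glycosylation-blocking control 100, at or above a set limit in every replicate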;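 further: luciferase carries N-glycosylation sites so blocking glycosylation raises the light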
MsrA inh: bovine MsrA inhibition. purified bovine MsrA, absorbance read-out. inhibition, % at 15.5 µM. 360,000 compounds, 0.75% hits. AID 651718
UCH37 DUB inh: blocks the human deubiquitinase UCH37. purified proteasome/UCH37, Ub-AMC cleavage fluorescence. inhibition, % (test concentration not listed). 330,000 compounds, 0.33% hits. AID 588478;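 active means mean inhibition over replicate wells above about 20%, limit read from the data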
Target sequence (Q9Y5K5 whole entry, looked up): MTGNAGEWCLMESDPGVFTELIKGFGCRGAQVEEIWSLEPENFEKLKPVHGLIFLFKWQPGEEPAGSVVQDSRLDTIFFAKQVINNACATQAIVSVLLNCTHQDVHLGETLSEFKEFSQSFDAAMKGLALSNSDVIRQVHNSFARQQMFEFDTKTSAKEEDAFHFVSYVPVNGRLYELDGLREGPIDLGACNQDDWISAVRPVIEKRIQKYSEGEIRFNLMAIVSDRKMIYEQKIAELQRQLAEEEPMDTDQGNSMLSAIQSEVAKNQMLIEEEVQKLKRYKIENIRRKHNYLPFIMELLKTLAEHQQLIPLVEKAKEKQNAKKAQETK
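Signal – fluorescence, ex 355 nm, em 460 nm · System – Proteasome-bound UCH37 · Input – 0.15 nM proteasome as dispensed · Timing – 30 min preincubation with enzyme, 25 min cleavage at room temperature · Read-out basis – percent inhibition of cleavage signal versus uninhibited and no-proteasome wells · Medium – Tris-HCl pH 7.4 with ATP-MgCl2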
MsrA activ conf: confirmation of bovine methionine sulfoxide reductase A activators | shares compounds with MsrA act | purified bovine MsrA, absorbance read-out | activation, % at 10.6 µM | 1,000 compounds, 12% hits | AID 602270; in the data active means activation above about 4%;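 further: enzyme coupled to thioredoxin and thioredoxin reductase with NADPH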
aDG glyco conf: alpha-DG glycosylation activation, confirmation | shares compounds with aDG glyco act | Pro5-aDG cells, IIH6 AlphaLISA; scaled to LARGE-overexpressing B10 cells as 100% | activation, % at 10 µM (by protocol) | 600 compounds, 17% hits | AID 651671;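 active means activation of at least 7% in one or more replicates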;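 further: cells exposed to compound for two days before detection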
MsrA conf: confirmation of bovine MsrA inhibitors | 2,300 compounds, 41% hits | purified bovine MsrA, absorbance read-out | inhibition, % at 15.5 µM | shares compounds with MsrA inh | AID 651822;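 further: coupled to thioredoxin reductase with NADPH and selenocystamine and DMSO as substrate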
Each line names hits and unclear results; the compound was inactive in the other large screens (follow-up assays come after a bar, where shown). In the library only some 1.9% were active in any assay of this set; here they are far more common. Unless noted, no stated cut-off is given here; in the data, active means inhibition above about 4.5%; inactive means the rest.

Cc1cnc(CNC(=O)c2ccc3oc(C(C)C)nc3c2)[nH]1	none
O=C(Nc1ccc(Cl)cc1)Nc1ccccn1	MsrA act 8.4 | MsrA activ conf inactive
CCNC(=S)NN=Cc1cn(Cc2ccccc2F)c2ccccc12	none (no result: MsrA act, aDG glyco act, Vif inh, Glyco luc inh, MsrA inh)
CCCCOC(=O)Nc1ccccc1C(=O)N1CCCC1	MsrA act 15 | MsrA activ conf inactive
O=C(NN=Cc1cc(Cl)ccc1O)c1ccncc1	none (no result: MsrA act, aDG glyco act, Vif inh, Glyco luc inh, MsrA inh)
NS(=O)(=O)c1ccc(NC(=O)COC(=O)CNC(=O)C23CC4CC(CC(C4)C2)C3)cc1	none
COc1ccc(N2CCN(C(=O)C(=O)c3c(C)[nH]c4ccccc34)CC2)cc1	none
CC(=O)C(=NNc1cccc(C)c1)N1CCOCC1	none (no result: MsrA act, aDG glyco act, Vif inh, Glyco luc inh, MsrA inh)
Cc1cc(O)c(C=NNc2ccccc2)c(=O)o1	none (no result: MsrA act, aDG glyco act, Vif inh, Glyco luc inh, MsrA inh)
CCN1CCN(C2=C(NS(=O)(=O)c3ccc(NC(C)=O)cc3)C(=O)c3ccccc3C2=O)CC1	MsrA act 8.9, aDG glyco act 6.7 | MsrA activ conf inactive | aDG glyco conf inactive
CC1OC2CC(=O)OC2C2=C1C(=O)c1c(O)cccc1C2=O (configuration not stated)	MsrA act 17, MsrA inh 8.5 (no result: UCH37 DUB inh) | MsrA activ conf 11 | MsrA conf 6.8
Cc1ccc(CNC(=O)CON=Cc2ccc3c(c2)OCO3)cc1	none (no result: MsrA act, aDG glyco act, Vif inh, Glyco luc inh, MsrA inh)
COc1ccc(-c2cc(C(=O)O)[nH]n2)cc1OC	none
Fc1ccc(C=NNc2nc3ccccc3[nH]2)cc1F	none (no result: MsrA act, aDG glyco act, Vif inh, Glyco luc inh, MsrA inh)
CCC(Oc1ccccc1OC)C(=O)Nc1ccc2c(c1)OCCO2 (configuration not stated)	MsrA act 16 (no result: UCH37 DUB inh) | MsrA activ conf inactive
COc1ccc(/C=N/NC(=O)c2cccnc2)cc1CN1CCc2cc(OC)c(OC)cc2C1C (configuration not stated)	MsrA act 16 (no result: UCH37 DUB inh) | MsrA activ conf inactive
O=C(NN=Cc1ccc(O)cc1)c1cc(C2CC2)[nH]n1	none (no result: MsrA act, aDG glyco act, Vif inh, Glyco luc inh, MsrA inh)
COc1cc(Nc2ccc(C(=O)O)cc2[N+](=O)[O-])cc(OC)c1	MsrA act 9.7 | MsrA activ conf 8.1
CC1(C)CC(=O)C2=C(C1)N(Cc1ccco1)C(=O)C2(NC(=O)c1cccnc1)C(F)(F)F (configuration not stated)	MsrA act 8.2 | MsrA activ conf inactive
CCOC(=O)Cn1c(=O)c2c(nc3n2CCCCN3c2ccc(OCC)cc2)n(C)c1=O	MsrA act 8.0 (no result: Vif inh) | MsrA activ conf inactive
C[n+]1c(-c2ccccc2)cc2c(=Cc3ccccc3)c3ccccc3n21	MsrA act 19, MsrA inh 12 (no result: UCH37 DUB inh) | MsrA activ conf 9.6
COc1cccc(NC(=O)CN(C)CC(=O)NCc2ccc3c(c2)OCO3)c1	MsrA act 11 (no result: Vif inh) | MsrA activ conf inactive
C[n+]1c(-c2ccccc2)cc2c(=Cc3ccc([N+](=O)[O-])cc3)c3ccccc3n21	MsrA act 20, MsrA inh 11 (no result: UCH37 DUB inh) | MsrA activ conf 17 | MsrA conf inactive
COc1cccc(C=Nn2c(-c3ccco3)nc3ccccc3c2=O)c1	none (no result: MsrA act, aDG glyco act, Vif inh, Glyco luc inh, MsrA inh)
COc1cc([N+](=O)[O-])ccc1NC(=O)NCC1CCN(Cc2ccc(Cl)cc2)CC1	MsrA act 22, aDG glyco act 3.3 | MsrA activ conf inactive | aDG glyco conf inactive
Cn1cccc1C=NNC(=O)CSc1nc2ccccc2[nH]1	none (no result: MsrA act, aDG glyco act, Vif inh, Glyco luc inh, MsrA inh)
CCN1C(=O)/C(=C/N(C)c2ccccc2)OC1=S	none
COc1ccccc1NC(=O)Nc1ccc2c(c1)OCCO2	none
Cc1ccc(/C=C2\SC(=S)N(Cc3ccccc3)C2=O)o1	none
Cc1ccc(S(=O)(=O)Nc2cccc(-c3ccc4nnc(C)n4n3)c2)s1	MsrA act 20 | MsrA activ conf inactive
NC(=O)CSc1nnc(-c2ccccn2)n1Cc1ccco1	MsrA act 9.0 | MsrA activ conf inactive
O=C(OCc1ccccc1)N1CCC2CC1c1cc(N3CCNCC3)ccc12 (configuration not stated)	none (no result: Vif inh, UCH37 DUB inh)
Cc1nonc1C(=O)NN=Cc1ccc([N+](=O)[O-])o1	none (no result: MsrA act, aDG glyco act, Vif inh, Glyco luc inh, MsrA inh)
O=[N+]([O-])c1ccc(-[n+]2nc(-c3ccccc3)nn2-c2ccccc2)cc1	MsrA act 7.8, MsrA inh 26 | MsrA activ conf 4.8 | MsrA conf 25
Cc1nc(NCCc2ccc(S(N)(=O)=O)cc2)c2c(C)c(C)sc2n1	aDG glyco act 8.2 (no result: Vif inh) | aDG glyco conf inactive
Cc1cc(C)n(-c2ccc(C(=O)Nc3ccc4c(c3)OCO4)cc2)n1	MsrA act 8.4 | MsrA activ conf inactive
CC(=O)Oc1c(S(=O)(=O)c2ccccc2)c(C)nn1C(C)(C)C	MsrA act 10 | MsrA activ conf inactive
O=c1cc(N2CCN(c3ccc(F)cc3)CC2)[nH]c(=O)n1C1CCCCC1	none
O=C(CCN1C(=O)COc2ccccc21)N1CCN(c2ccccc2)CC1	none
CCCCn1c(N)c(S(=O)(=O)c2ccc(C)cc2)c2nc3ccccc3nc21	none
Cc1cc(NC(=O)CCCC(=O)OCC(F)(F)C(F)F)cc(C)c1C(=O)O	MsrA act 8.3 | MsrA activ conf inactive
CCCCOC(=O)Cn1c(=O)c2c(nc3n2CCCCN3c2ccc(C)cc2)n(C)c1=O	none
CCCCCCC(=O)N=Nc1c(O)[nH]c2ccc([N+](=O)[O-])cc12	none
CCS(=O)(=O)Nc1cccc(-c2ccc3nnc(C)n3n2)c1	none (no result: MsrA act, aDG glyco act, Vif inh, Glyco luc inh)
CN(Cc1ccccc1)C(=O)c1csc([C@@H]2C[C@H](O)[C@@H](CO)O2)n1	MsrA act 9.3 (no result: UCH37 DUB inh) | MsrA activ conf inactive
c1ccc(-c2nnc(CN3CCN(c4ccccc4)CC3)o2)cc1	none
O=C(COc1ccc(Cl)cc1)Nc1cccc(-c2ccc3nncn3n2)c1	MsrA act 15, aDG glyco act 3.5 | MsrA activ conf inactive | aDG glyco conf inactive
CC1CCCN(CCCNC(=O)c2nn(C)c3c2CSc2ccccc2-3)C1 (configuration not stated)	aDG glyco act 6.3 | aDG glyco conf 9.0
CCCc1cc(=O)oc2c(CN3CCN(C)CC3)c(O)c(Cl)cc12	MsrA act 13 | MsrA activ conf inactive
Cc1ccc(NS(=O)(=O)c2ccc3c(c2)C(=O)c2ccccc2C3=O)c(C)c1	MsrA act 12, MsrA inh 10 | MsrA activ conf 5.8 | MsrA conf 32
Cc1ccc(S(=O)(=O)Nc2ccc3c(c2)C(=O)c2ccccc2-3)cc1	none (no result: Vif inh, UCH37 DUB inh)
CN(C)S(=O)(=O)c1cccc(NC(=S)NN=Cc2cc(Br)ccc2O)c1	none (no result: MsrA act, aDG glyco act, Vif inh, Glyco luc inh, MsrA inh)
